Reference: PubChem BioAssay AID504436 (Sanford-Burnham Center for Chemical Genomics, 2011)
Calls of active or inactive are those of the source.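 How the source made its calls: active means mean IC50 below 20 µM in the confirmatory beta-arrestin antagonist test; inactive means the rest.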

Target: Apelin receptor (Homo sapiens) (UniProt P35414)
Test: blockers of apelin-13-driven APJ signaling – cell-based, CHO-K1 AGTRL-1, PathHunter luminescence, set 5, SAR follow-up (AID 504436)
Conditions: CHO-K1 APJ beta-arrestin PathHunter, antagonist
How it was run: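 System: CHO-K1 PathHunter APJ beta-arrestin cells / Detection: luminescence from beta-gal fragment complementation upon beta-arrestin recruitment / Times: overnight seeding, 90 min exposure at 25 °C, 60 min detection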

Chain of Apelin receptor (Homo sapiens) (P35414 whole entry, looked up): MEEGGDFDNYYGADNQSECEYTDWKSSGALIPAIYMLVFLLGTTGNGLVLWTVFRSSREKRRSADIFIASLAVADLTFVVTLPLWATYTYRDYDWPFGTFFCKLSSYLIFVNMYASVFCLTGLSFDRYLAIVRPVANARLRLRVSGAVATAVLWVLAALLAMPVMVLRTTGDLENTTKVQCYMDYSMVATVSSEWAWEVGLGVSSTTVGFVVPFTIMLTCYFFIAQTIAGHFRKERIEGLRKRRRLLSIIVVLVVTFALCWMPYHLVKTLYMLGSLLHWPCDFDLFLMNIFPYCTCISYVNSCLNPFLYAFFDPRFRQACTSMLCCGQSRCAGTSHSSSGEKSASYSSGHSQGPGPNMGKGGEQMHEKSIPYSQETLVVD

Row | IC50 | SMILES
1 | > 79 µM (inactive) | Cc1cc(C)nc(SCc2cc(=O)c(OC(=O)c3ccc(-c4nccs4)cc3)co2)n1
2 | 16.4 µM | O=C(Oc1coc(CN2CCOCC2)cc1=O)c1ccc([N+](=O)[O-])cc1
3 | > 79 µM (inactive) | Cc1ccnc(SCc2cc(=O)c(NC(=O)c3ccc([N+](=O)[O-])cc3)co2)n1
4 | 12.8 µM | Cc1ccc(SCc2cc(=O)c(OC(=O)c3ccc(Cl)c([N+](=O)[O-])c3)co2)cc1
5 | > 79 µM (inactive) | O=C(Oc1coc(CN2CCOCC2)cc1=O)c1ccccc1
6 | 8.27 µM | COc1ccc(SCc2cc(=O)c(OC(=O)c3ccc(Cl)c([N+](=O)[O-])c3)co2)cc1
7 | inactive | O=C(Oc1coc(CSc2ccc(OC(F)(F)F)cc2)cc1=O)c1ccc(Cl)c([N+](=O)[O-])c1
8 | 4.53 µM | O=C(Oc1coc(CSc2ccc(Cl)cc2)cc1=O)c1ccc(Cl)c([N+](=O)[O-])c1
